Test results published in ChEMBL document CHEMBL1799922, “Synthesis and antimycobacterial activity of prodrugs of indeno[2,1-c]quinoline derivatives” (Eur J Med Chem, 2011).
In brackets after ≈: the same amount, converted by molar mass.

Experiments:
Serum = assay: Stability of the compound in 80% human blood serum assessed as hydrolysis to 2-bromo-6-(1H-imidazol-1-yl)-7H-indeno[2,1-c]quinolin-7-one oxime at 1 mg after 24 hrs at 37 degC by LC-MS analysis; format: ADME, cell-free; set-up: scale not given: the % may be the effect or the level left
Outline: (§1)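 Enzymatic hydrolysis: 1 mg prodrug dissolved in 1 mL ethanol, then 200 µL preheated human blood serum diluted to 80% with 0.16 M phosphate buffer (pH 7.4) was added. Samples were kept at 37 °C (24 h) and centrifuged 10 min at 10,000 rpm. Remaining prodrug in the supernatant was monitored by TLC and LC-MS. t1/2 is the time to 50% hydrolysis.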

[1] = Cytotoxicity against human U937 cells assessed as cell viability at 1.25 ug/ml after 72 hrs by MTT assay; format: cell-based, U-937; details: read-out: Activity
Outline: (§2)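 U937 human monocytic cells plated at 1 × 10^5 cells/mL and allowed to adhere for 1 h at 37 °C in 5% CO2. Non-adherent cells were washed off with RPMI 1640. Adherent cells were exposed to compound in triplicate, with medium alone as the live control and 3% Tween 20 as the dead control. MTT (5 mg/mL in PBS) was then added for 3 h at 37 °C. Formazan was dissolved in 0.4 M HCl/isopropanol and absorbance read at 600 nm. Results are expressed as % cell viability.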

[2] = Cytotoxicity against human U937 cells assessed as cell viability at 20 ug/ml after 72 hrs by MTT assay; format: cell-based, U-937; details: read-out: Activity; outline: as §2
[3] = system: Mycobacterium tuberculosis; assay: Antimicrobial activity against Mycobacterium tuberculosis H37Rv ATCC 27294 after 16 to 24 hrs by microplate alamar blue assay; format: functional
Outline: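 M. tuberculosis H37Rv inoculum 2×10^5 cfu/mL (100 µL) added to twofold dilutions in Middlebrook 7H12 medium; final test range 128 µM to 0.5 µM from 12.8 mM DMSO stocks. Incubated 37 °C; day 7 Tween 80 plus Alamar Blue added, further 16-24 h at 37 °C. Fluorescence ex 530/em 590 nm; MIC = lowest concentration giving >90% fluorescence reduction versus replicate bacteria-only controls. Rifampin, isoniazid controls.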

[4] = Cytotoxicity against human U937 cells assessed as cell viability at 5 ug/ml after 72 hrs by MTT assay; format: cell-based, U-937; details: read-out: Activity; outline: as §2
[5] = Octanol-water partition coefficient, log P of the compound at pH 7.4 at room temperature by UV spectrophotometric analysis; format: physicochemical
Outline: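 Shake-flask method at room temperature: 1-octanol and phosphate buffer (pH 7.4) were pre-saturated by shaking for 24 h. Compound at 10^-4 M in equal volumes of both phases was shaken vigorously for 1 h, left to stand 15 min, then centrifuged 10 min at 10,000 rpm. UV absorbance of each phase was read at 280 nm against blanks, and P was taken as the octanol/water absorbance ratio.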

[6] = Cytotoxicity against human U937 cells assessed as cell viability at 10 ug/ml after 72 hrs by MTT assay; format: cell-based, U-937; details: read-out: Activity; outline: as §2
[7] = Selectivity index, ratio CC50 for human U937 cells to MIC for Mycobacterium tuberculosis H37Rv ATCC 27294; format: functional, U-937
[8] = Half life in 10% aqueous ammonia buffer at pH 8 assessed as hydrolysis to 2-bromo-6-(1H-imidazol-1-yl)-7H-indeno[2,1-c]quinolin-7-one oxime at 37 degC by LC-MS analysis; format: physicochemical
Outline: (§3)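 Chemical hydrolysis: 1 mg prodrug dissolved in 1 mL of 10% aqueous ammonia in methanol (pH 8) and held in a thermostatted water bath at 37 °C, up to 24 h. Conversion to the parent oxime was followed by TLC and LC-MS. t1/2 is the time to 50% hydrolysis.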

[9] = Stability of the compound in 10% aqueous ammonia buffer at pH 8 assessed as hydrolysis to 2-bromo-6-(1H-imidazol-1-yl)-7H-indeno[2,1-c]quinolin-7-one oxime at 1 mg at 37 degC by LC-MS analysis; format: physicochemical; set-up: scale not given: the % may be the effect or the level left; outline: as §3
[10] = Half life in human blood serum by LC-MS analysis; format: ADME, cell-free, Plasma; outline: as §1

SMILES | Activity (Serum) | viability at 72 h, 1.25 ug/ml [1] | viability at 72 h, 20 ug/ml [2] | MIC [3] | viability at 72 h, 5 ug/ml [4] | logD [5] | viability at 72 h, 10 ug/ml [6] | Selectivity Index [7] | half-life [8] | Activity [9] | half-life [10]
CCC(=O)O/N=C1\c2ccccc2-c2c1c(-n1ccnc1)nc1ccc(Br)cc21 | 90% | 84% | 67% | 0.29 µg/mL (≈ 0.648 µM) | 86% | 1.2 | 75% | >137 | 48 h | 95% | 84 h
CC(C)(C)OC(=O)NCC(=O)O/N=C1\c2ccccc2-c2c1c(N1CCN(c3ccccn3)CC1)nc1ccc(Br)cc21 | 95% | 87% | 49% | 1.55 µg/mL (≈ 2.41 µM) | 82% | 0.7 | 63% | 22 | 3.6 h | 95% | 24 h
CCCCCCCCCC(=O)O/N=C1\c2ccccc2-c2c1c(-n1ccnc1)nc1ccc(Br)cc21 | 90% | 100% | – | 3 µg/mL (≈ 5.5 µM) | – | 1.4 | 81% | – | 24 h | 90% | 144 h
CCCCCC(=O)O/N=C1\c2ccccc2-c2c1c(-n1ccnc1)nc1ccc(Br)cc21 | 85% | 81% | – | 1.5 µg/mL (≈ 3.07 µM) | – | 2.1 | 100% | – | 144 h | 90% | 240 h
CCCCCCC(=O)O/N=C1\c2ccccc2-c2c1c(-n1ccnc1)nc1ccc(Br)cc21 | 85% | 85% | 60% | 0.36 µg/mL (≈ 0.715 µM) | 80% | 1.5 | 67% | >111 | 48 h | 95% | 192 h
CC(C)(C)OC(=O)NC(Cc1ccccc1)C(=O)O/N=C1\c2ccccc2-c2c1c(N1CCN(c3ccccn3)CC1)nc1ccc(Br)cc21 (stereo not given) | 70% | 87% | 73% | 3.47 µg/mL (≈ 4.73 µM) | 87% | 1.2 | 71% | >12 | 72 h | 98% | 432 h
CC(=O)NCC(=O)O/N=C1\c2ccccc2-c2c1c(N1CCN(c3ccccn3)CC1)nc1ccc(Br)cc21 | 95% | 83% | – | 6 µg/mL (≈ 10.2 µM) | – | 1.2 | 77% | – | 144 h | 95% | 192 h
CCCCC(=O)O/N=C1\c2ccccc2-c2c1c(-n1ccnc1)nc1ccc(Br)cc21 | 90% | 85% | 51% | 0.28 µg/mL (≈ 0.589 µM) | 82% | 1.6 | 75% | 60 | 72 h | 90% | 144 h
CC(C)(C)OC(=O)NC(Cc1cccc(F)c1)C(=O)O/N=C1\c2ccccc2-c2c1c(N1CCN(c3ccccn3)CC1)nc1ccc(Br)cc21 (stereo not given) | 95% | 92% | 84% | 2.98 µg/mL (≈ 3.96 µM) | 90% | 1.1 | 79% | >13 | 72 h | 95% | 144 h
CCCC(=O)O/N=C1\c2ccccc2-c2c1c(-n1ccnc1)nc1ccc(Br)cc21 | 90% | 85% | 70% | < 0.2 µg/mL | 88% | 1.5 | 69% | >200 | 36 h | 95% | 96 h
CCCCCCCCC(=O)O/N=C1\c2ccccc2-c2c1c(-n1ccnc1)nc1ccc(Br)cc21 | 95% | 87% | 72% | 0.39 µg/mL (≈ 0.734 µM) | 85% | 1.9 | 77% | >102 | 24 h | 95% | 72 h
CCCCCC(=O)OC1(C)c2ccccc2-c2c1c(-n1ccnc1)nc1ccc(Br)cc21 (stereo not given) | Not Active | 85% | 15% | 1.6 µg/mL (≈ 3.26 µM) | 77% | 1.4 | 54% | 6.1 | 288 h | 90% | –
CCCCCC(=O)O/N=C1\c2ccccc2-c2c1c(N1CCN(c3ccccn3)CC1)nc1ccc(Br)cc21 | 5% | 96% | 87% | 3.16 µg/mL (≈ 5.41 µM) | 86% | 2.1 | 85% | >13 | 576 h | 95% | –
CC(C)(C)OC(=O)N1CCC[C@H]1C(=O)O/N=C1\c2ccccc2-c2c1c(N1CCN(c3ccccn3)CC1)nc1ccc(Br)cc21 | 13% | 86% | 69% | 1.53 µg/mL (≈ 2.24 µM) | 75% | 2.3 | 61% | >26 | 24 h | 95% | –
CC(C)(C)OC(=O)N[C@H](C(=O)O/N=C1\c2ccccc2-c2c1c(N1CCN(c3ccccn3)CC1)nc1ccc(Br)cc21)C(C)(C)C | 11% | 92% | 82% | 1.52 µg/mL (≈ 2.17 µM) | 86% | 1.5 | 87% | >26 | 48 h | 95% | –
C[C@H](NC(=O)OC(C)(C)C)C(=O)O/N=C1\c2ccccc2-c2c1c(N1CCN(c3ccccn3)CC1)nc1ccc(Br)cc21 | 66% | 100% | – | 6 µg/mL (≈ 9.12 µM) | – | 1.7 | 100% | – | 48 h | 95% | 480 h
O=C(CCCCBr)O/N=C1\c2ccccc2-c2c1c(N1CCN(c3ccccn3)CC1)nc1ccc(Br)cc21 | 10% | 99% | 80% | 2.03 µg/mL (≈ 3.13 µM) | 94% | 1.5 | 79% | >20 | 96 h | 95% | –
CCC(=O)O/N=C1\c2ccccc2-c2c1c(N1CCN(c3ccccn3)CC1)nc1ccc(Br)cc21 | 13% | 83% | 83% | 3.13 µg/mL (≈ 5.77 µM) | 88% | 2.7 | 81% | >13 | 144 h | 95% | –
CC1(OC(=O)CC(F)(F)F)c2ccccc2-c2c1c(-n1ccnc1)nc1ccc(Br)cc21 (stereo not given) | – | 92% | 26% | 0.5 µg/mL (≈ 0.995 µM) | 80% | 1.8 | 62% | 22.4 | 24 h | 96% | 480 h
